Activity calls are given as the source filed them. The rule behind the calls is not given here. Some results are limits rather than exact numbers.

Here are results for 1 compound from ChEMBL document CHEMBL3808357, “Discovery of N-(3-((1-Isonicotinoylpiperidin-4-yl)oxy)-4-methylphenyl)-3-(trifluoromethyl)benzamide (CHMFL-KIT-110) as a Selective, Potent, and Orally Available Type II c-KIT Kinase Inhibitor for Gastrointestinal Stromal Tumors (GISTs)” (J Med Chem, 2016).

Series [1] has as its target Mast/stem cell growth factor receptor Kit (Homo sapiens) (UniProt P10721). Briefly: Inhibition of cKIT in human GIST882 cells assessed as suppression of ERK phosphorylation at T202/Y204 up to 10 uM after 2 hrs by Western blot analysis. The class given is cell-based. (In general: In western blotting, separated proteins are transferred to a membrane and probed.)
Series [2] addresses T1, Macrophage colony-stimulating factor 1 receptor (Homo sapiens, UniProt P07333). Briefly: Inhibition of His-tagged recombinant human CSF1R expressed in baculovirus expression system after 1 hr by Z-lyte assay.
Series [3] concerns the target Mast/stem cell growth factor receptor Kit (Homo sapiens) (UniProt P10721). Briefly: Inhibition of cKIT autophosphorylation at Y719 in human GIST48B cells up to 10 uM after 2 hrs by Western blot analysis. The series is classed as cell-based.
The nature of series [4]: Antiproliferative activity against cKIT dependent human GIST882 cells assessed as reduction in cell viability after 72 hrs by celltiter-glo/CCK8 assay. The series is classed as functional. The settings on record: GIST882, 72 h. The method, boiled down: (§1)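 Cells were seeded at 1 to 3 × 10⁴ cells/mL with serial compound concentrations and incubated 72 h at 37 °C, 5% CO₂. Viability was read by CellTiter-Glo luminescence or CCK-8 absorbance (450/655 nm). GI50 values are from triplicate testing. GIST-T1 and CHO were grown in DMEM/10% FBS; GIST-882, GIST-48B and MV4-11 in IMDM/10% FBS; other lines in RPMI 1640/10% FBS.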
In general terms: Cellular ATP, detected with luciferase, serves as a proxy for viable cell number.

Series [5] concerns the target T2, Platelet-derived growth factor receptor beta (Homo sapiens, UniProt P09619). Briefly: Inhibition of PDGFRbeta phosphorylation at Y857 in human GIST882 cells up to 10 uM after 2 hrs by Western blot analysis. The series is classed as cell-based. In short, it runs like this:
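Cells were washed in cold PBS, lysed in RIPA and immunoblotted for phospho and total proteins, including pPDGFRα Y849/PDGFRβ Y857 and β-actin.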

Series [6] has as its target Mast/stem cell growth factor receptor Kit (Homo sapiens) (UniProt P10721). Briefly: Inhibition of cKIT autophosphorylation at Y703 in human GIST882 cells up to 10 uM after 2 hrs by Western blot analysis. The class given is cell-based.
Series [7] can be described thus: MRT(0 to t) in Sprague-Dawley rat plasma at 10 mg/kg, po. The class given is ADME, organism-based. The method, boiled down:
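Male Sprague–Dawley rats, 8 weeks old, six in total, fasted overnight; compound dissolved in 5% DMSO/40% PEG400/55% saline (1 mg/mL dosing solution), given iv or orally. About 0.2 mL jugular blood taken with heparin at 1 min–8 h (iv) or 5 min–24 h (oral); plasma separated at 2–8 °C and stored at −80 °C before analysis.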

The nature of series [8]: Antiproliferative activity against human HL60 cells assessed as reduction in cell viability after 72 hrs by celltiter-glo/CCK8 assay. The class given is functional. The settings on record: HL-60, 72 h. In short, it runs like this: as §1
Series [9] has as its target Mast/stem cell growth factor receptor Kit (Homo sapiens) (UniProt P10721). The series is described as follows: Inhibition of cKIT autophosphorylation at Y823 in human GIST48B cells up to 10 uM after 2 hrs by Western blot analysis. The class given is cell-based.
The target is the same in series [10]. The series is described as follows: Inhibition of cKIT autophosphorylation at Y719 in human GIST882 cells up to 10 uM after 2 hrs by Western blot analysis. The series is classed as cell-based.
For series [11], the system named is GISTT1. The series is described as follows: Antitumor activity against human GISTT1 cells xenografted in nu/nu mouse assessed as suppression of proliferation at 25 to 100 mg/kg/day administered through oral gavage after 21 days by Ki67 assay. The series is classed as functional, organism-based. The method, boiled down: (§2)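 Female nu/nu mice, 6 weeks old, received 5 × 10⁶ GIST-T1 cells in PBS/Matrigel (1:1) subcutaneously in the right flank. At 100−200 mm³, six mice per group were dosed daily by oral gavage at 25, 50 or 100 mg/kg/d in 0.5% methylcellulose/0.4% Tween80, or vehicle. Tumor volume was taken as (W²×L)/2, with body weight and tumor measured daily. Tumors were stained for Ki67 (IHC, 1:50 antibody) and by TUNEL.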
A general note: In xenograft studies the graft and the host belong to different species.

A short description of series [12]: AUC(0 to infinity) in Sprague-Dawley rat plasma at 10 mg/kg, po. On the set-up: dose 10 mg/kg, time infinity, route oral. The class given is ADME, organism-based. The method, boiled down: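 Male Sprague-Dawley rats, 8 weeks old, fasted overnight, dosed iv or orally. Formulation was 5% DMSO/40% PEG400/55% saline at 1 mg/mL. Blood (~0.2 mL) was drawn from the jugular vein into heparin. Sampling: iv at 1 min to 8 h; oral at 5 min to 24 h. Plasma was separated by centrifugation at 2−8 °C and stored at −80 °C.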

The target of series [13] is Mast/stem cell growth factor receptor Kit (Homo sapiens) (UniProt P10721). The series is described as follows: Inhibition of cKIT autophosphorylation at Y823 in human GISTT1 cells up to 10 uM after 2 hrs by Western blot analysis. The series is classed as cell-based.
Mast/stem cell growth factor receptor Kit (Homo sapiens), sequence (P10721 whole entry): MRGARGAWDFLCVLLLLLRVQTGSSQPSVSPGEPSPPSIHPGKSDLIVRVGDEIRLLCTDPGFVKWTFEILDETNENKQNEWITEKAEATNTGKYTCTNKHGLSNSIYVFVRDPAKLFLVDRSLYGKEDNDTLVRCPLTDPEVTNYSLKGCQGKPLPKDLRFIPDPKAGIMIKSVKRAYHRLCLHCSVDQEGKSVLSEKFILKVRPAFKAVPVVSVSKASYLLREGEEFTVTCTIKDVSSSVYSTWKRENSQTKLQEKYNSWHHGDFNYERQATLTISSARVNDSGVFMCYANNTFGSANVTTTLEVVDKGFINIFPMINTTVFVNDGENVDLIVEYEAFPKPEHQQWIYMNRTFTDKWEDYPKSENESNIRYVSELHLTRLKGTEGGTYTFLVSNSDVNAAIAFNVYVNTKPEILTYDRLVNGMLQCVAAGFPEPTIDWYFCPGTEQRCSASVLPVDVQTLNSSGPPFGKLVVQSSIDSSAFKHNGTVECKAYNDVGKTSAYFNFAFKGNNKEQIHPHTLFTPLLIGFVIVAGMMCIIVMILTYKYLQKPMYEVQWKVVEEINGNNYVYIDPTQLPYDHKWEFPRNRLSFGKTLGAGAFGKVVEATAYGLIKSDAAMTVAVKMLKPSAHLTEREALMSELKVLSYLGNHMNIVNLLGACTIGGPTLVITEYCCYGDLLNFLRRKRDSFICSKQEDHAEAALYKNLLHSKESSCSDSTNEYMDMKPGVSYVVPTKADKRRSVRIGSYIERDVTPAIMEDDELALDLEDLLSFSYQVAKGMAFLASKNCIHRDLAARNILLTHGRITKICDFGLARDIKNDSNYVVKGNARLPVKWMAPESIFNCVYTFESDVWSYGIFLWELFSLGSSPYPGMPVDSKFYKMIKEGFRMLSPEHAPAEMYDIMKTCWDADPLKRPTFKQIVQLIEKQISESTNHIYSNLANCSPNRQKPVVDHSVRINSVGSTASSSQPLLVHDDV
Series [14] is described as follows: Antiproliferative activity against mouse BAF3 cells. The class given is cell-based.
Series [15] deals with Mast/stem cell growth factor receptor Kit (Homo sapiens) (UniProt P10721). Briefly: Inhibition of human wild type partial length cKIT expressed in bacterial expression system assessed as residual activity at 1 uM by KinomeScan method. The method, boiled down:
(§3)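 KinomeScan competitive binding panel of 468 kinases and mutants, compound tested at 1 μM; read-out is percent activity remaining (binding relative to control).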

Series [16] deals with T2, Platelet-derived growth factor receptor beta. Briefly: Inhibition of human wild type partial length PDGFRbeta expressed in bacterial expression system assessed as residual activity at 1 uM by KinomeScan method. In short, it runs like this:
as §3

For series [17], the target named is Mast/stem cell growth factor receptor Kit (Homo sapiens) (UniProt P10721). Briefly: Inhibition of cKIT in human GIST48B cells assessed as suppression of AKT phosphorylation at S473 up to 10 uM after 2 hrs by Western blot analysis. The class given is cell-based.
For a further series, the system named is Mus musculus. Briefly: Toxicity in nu/nu mouse xenografted with human GISTT1 cells assessed as body weight change at 25 to 100 mg/kg/day administered through oral gavage after 21 days. The series is classed as organism-based. The settings on record: in vivo, 504 h. In short, it runs like this:
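Female nu/nu mice, 6 weeks old, injected subcutaneously in the right flank with 5 million GIST-T1 cells in PBS/Matrigel 1:1. At tumor volume 100–200 mm³, randomized to groups of six; daily oral gavage of 25, 50 or 100 mg/kg/d or vehicle (0.5% methylcellulose/0.4% Tween80 in water). Body weight measured daily, normalized to initial weight; mean ± SEM.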

In a further series the test system is GIST882. The series is described as follows: Induction of apoptosis in human GIST882 cells assessed as caspase 3 cleavage up to 3 uM after 72 hrs by Western blot analysis. The class given is functional, cell-based.
The test system of a further series is MV4-11. The series is described as follows: Antiproliferative activity against FLT3-ITD dependent human MV4-11 cells assessed as reduction in cell viability after 72 hrs by celltiter-glo/CCK8 assay. The settings on record: MV4-11, 72 h. The series is classed as functional. In short, it runs like this:
as §1

For series [18], the system named is GISTT1. Briefly: Induction of apoptosis in human GISTT1 cells xenografted in nu/nu mouse at 25 to 100 mg/kg/day administered through oral gavage after 21 days by tunel assay. The class given is functional, organism-based. In short, it runs like this:
as §2

Series [19] deals with Mast/stem cell growth factor receptor Kit (Homo sapiens), P10721 [V559D]. Briefly: Inhibition of Tel-fused cKIT V559D mutant (unknown origin) transfected in mouse BAF3 cells assessed as decrease in cell proliferation after 72 hrs by celltiter-glo/CCK8 assay. The class given is cell-based. The method, boiled down: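 Stable BaF3 lines made by retroviral transduction with mutagenized TEL-KIT MSCV vectors, puromycin selection 48 h, then gradual IL-3 withdrawal until IL-3-independent; grown in RPMI 1640 with 10% FBS. Cells at 1 to 3 × 10⁴ cells/mL exposed to a concentration series for 72 h; viability read by CellTiter-Glo luminescence or CCK-8 absorbance (450/655 nm); GI50 from triplicate testing.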
Mast/stem cell growth factor receptor Kit (Homo sapiens), P10721 [V559D], sequence (P10721 whole entry V559D, the tested form may be a part): as the sequence (P10721 whole entry) above, with V559D counted along it

In series [20] the target is T1, Macrophage colony-stimulating factor 1 receptor. Briefly: Inhibition of human wild type partial length CSF1R expressed in bacterial expression system assessed as residual activity at 1 uM by KinomeScan method. The method, boiled down:
as §3

Series [21] can be described thus: Antiproliferative activity against CHL cells assessed as reduction in cell viability after 72 hrs by celltiter-glo/CCK8 assay. The class given is cell-based, Cricetulus griseus. The settings on record: chinese hamster. The method, boiled down: as §1

T1 sequence (P07333 whole entry): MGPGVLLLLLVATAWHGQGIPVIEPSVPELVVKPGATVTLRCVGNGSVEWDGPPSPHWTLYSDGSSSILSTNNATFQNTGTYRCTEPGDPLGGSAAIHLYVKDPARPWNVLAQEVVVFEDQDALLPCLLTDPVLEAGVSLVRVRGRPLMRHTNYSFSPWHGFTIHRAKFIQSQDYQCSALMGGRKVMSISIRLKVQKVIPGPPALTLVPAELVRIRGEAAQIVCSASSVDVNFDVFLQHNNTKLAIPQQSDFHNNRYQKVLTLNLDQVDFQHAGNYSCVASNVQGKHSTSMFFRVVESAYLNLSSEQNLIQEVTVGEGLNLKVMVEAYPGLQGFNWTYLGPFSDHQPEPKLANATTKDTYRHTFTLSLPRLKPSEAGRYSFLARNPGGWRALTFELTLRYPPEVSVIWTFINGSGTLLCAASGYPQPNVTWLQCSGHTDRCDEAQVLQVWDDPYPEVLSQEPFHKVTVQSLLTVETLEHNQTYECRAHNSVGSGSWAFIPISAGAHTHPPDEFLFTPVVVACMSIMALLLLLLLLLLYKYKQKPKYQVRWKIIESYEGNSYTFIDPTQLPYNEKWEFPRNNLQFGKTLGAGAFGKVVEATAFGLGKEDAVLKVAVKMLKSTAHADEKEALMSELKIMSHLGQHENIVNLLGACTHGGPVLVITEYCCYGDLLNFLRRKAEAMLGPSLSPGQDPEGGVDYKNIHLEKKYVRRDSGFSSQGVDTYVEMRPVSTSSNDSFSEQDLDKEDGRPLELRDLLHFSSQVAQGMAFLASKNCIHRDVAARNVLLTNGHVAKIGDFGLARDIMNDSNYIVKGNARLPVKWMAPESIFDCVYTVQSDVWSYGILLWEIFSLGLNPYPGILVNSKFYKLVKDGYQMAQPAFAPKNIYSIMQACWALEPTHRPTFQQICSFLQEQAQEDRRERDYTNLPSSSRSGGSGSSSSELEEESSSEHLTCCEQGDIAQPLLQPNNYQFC
T2 sequence (P09619 whole entry): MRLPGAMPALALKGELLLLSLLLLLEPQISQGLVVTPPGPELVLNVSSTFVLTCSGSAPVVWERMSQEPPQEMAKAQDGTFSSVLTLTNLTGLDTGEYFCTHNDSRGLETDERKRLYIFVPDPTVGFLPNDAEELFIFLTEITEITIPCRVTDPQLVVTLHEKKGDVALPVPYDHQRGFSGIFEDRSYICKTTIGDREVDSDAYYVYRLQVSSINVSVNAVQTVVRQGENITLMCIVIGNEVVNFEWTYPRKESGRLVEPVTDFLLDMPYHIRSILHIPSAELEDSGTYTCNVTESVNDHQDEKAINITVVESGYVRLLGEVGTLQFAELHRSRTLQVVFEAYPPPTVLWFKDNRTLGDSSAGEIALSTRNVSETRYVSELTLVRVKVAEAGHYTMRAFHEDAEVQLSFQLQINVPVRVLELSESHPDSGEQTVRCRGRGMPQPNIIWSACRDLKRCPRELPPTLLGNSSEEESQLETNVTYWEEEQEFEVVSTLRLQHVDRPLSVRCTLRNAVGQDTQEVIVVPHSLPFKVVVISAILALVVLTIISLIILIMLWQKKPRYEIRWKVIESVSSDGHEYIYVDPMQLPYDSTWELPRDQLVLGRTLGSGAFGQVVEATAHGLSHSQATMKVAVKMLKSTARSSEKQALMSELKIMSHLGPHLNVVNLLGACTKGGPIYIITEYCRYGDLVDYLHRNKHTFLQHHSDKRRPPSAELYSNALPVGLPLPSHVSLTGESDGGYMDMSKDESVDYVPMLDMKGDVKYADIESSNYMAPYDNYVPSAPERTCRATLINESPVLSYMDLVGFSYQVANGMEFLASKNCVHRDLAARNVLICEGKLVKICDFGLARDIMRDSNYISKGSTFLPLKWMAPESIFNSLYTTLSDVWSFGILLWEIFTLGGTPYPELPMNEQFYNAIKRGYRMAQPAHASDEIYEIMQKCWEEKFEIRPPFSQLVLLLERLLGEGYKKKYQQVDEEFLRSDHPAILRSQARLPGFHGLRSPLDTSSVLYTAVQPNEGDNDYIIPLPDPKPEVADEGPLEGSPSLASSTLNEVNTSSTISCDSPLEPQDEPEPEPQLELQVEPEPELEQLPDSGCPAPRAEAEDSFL

Broadly, the IC50 is the concentration at which inhibition is half-maximal. By GI50 is commonly meant the concentration that inhibits growth by half. In general, MRT last refers to the average time that molecules of a dose stay in the body. A word on the AUC(0-inf): it is total exposure, with the tail of the curve extrapolated. Read a high AUC(0-inf) as high exposure. Turning to `Cc1ccc(NC(=O)c2cccc(C(F)(F)F)c2)cc1OC1CCN(C(=O)c2ccncc2)CC1`, the inhibition result in series [1], in [3], in [5], in series [6], in series [10] and in series [13] was “Active” each time. The IC50 in series [2] is 133 nM. Besides, the 50% growth inhibitory concentration (GI50) is 43 nM in [4]; over 10000 nM in series [8]; over 10000 nM in series [14]; over 10000 nM in the series with MV4-11; 40 nM in [19]. The compound further displayed an MRT last in series [7] of 4.8 h. Further, the inhibition result in series [9] and in series [17] was “inactive” in each case. Further, the result with GISTT1 [11], in the series with GIST882 and in the series on GISTT1 [18] was Active. The AUC(0-inf) in [12] came out at 780 ng·h/mL. Moreover, the Activity in series [15] was 0.45%; in [16] it was 0.2%; in the series with Mus musculus, “Non-toxic”; in series [20] it was 0.6%. For the same compound, in series [21], the GI50 at 72 h was over 10000 nM.
